Measured values: ChEMBL document CHEMBL4184148 (Bioorg Med Chem Lett, 2017)

Columns and labels:
[1] = system: ALK tyrosine kinase receptor (Homo sapiens), Q9UM73 [L1196M]; experiment: Binding affinity to […] human partial length ALK L1196M mutant (I1088 to E1409 residues) expressed in HEK293 cells at 1 uM by Kinomescan method relative to control; type: cell-based
[2] = system: Receptor-type tyrosine-protein kinase FLT3 (Homo sapiens), P36888 [K663Q]; experiment: Binding affinity to human partial length FLT3 K663Q mutant (V592 to Y969 residues) expressed in Escherichia coli BL21 at 1 uM by Kinomescan method relative to control
[3] = target: Testis-specific serine/threonine-protein kinase 1 (Homo sapiens) (UniProt Q9BXA7); experiment: Binding affinity to wild-type human full length TSSK1B (M1 to Q367 residues) expressed in Escherichia coli BL21 at 1 uM by Kinomescan method relative to control
In short: (§1)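 Kinome-wide competition binding panel run by an outside provider, with each compound tested at a single concentration. Activity is read against the kinase panel.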

[4] = target: Mitogen-activated protein kinase kinase kinase kinase 1 (Homo sapiens) (UniProt Q92918); experiment: Binding affinity to wild-type human full length HPK1 (M1 to R799 residues) expressed in Escherichia coli BL21 at 1 uM by Kinomescan method relative to control
In short: (§2)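 Run as one kinome-wide competition binding panel with each compound at a single fixed concentration. Results were plotted as a kinome-wide selectivity map.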

[5] = target: Serine/threonine-protein kinase Nek10 (Homo sapiens) (UniProt Q6ZWH5); experiment: Binding affinity to wild-type human partial length NEK10 (L488 to R809 residues) expressed in HEK293 cells at 1 uM by Kinomescan method relative to control; type: cell-based
[6] = target: Homeodomain-interacting protein kinase 3 (Homo sapiens) (UniProt Q9H422); experiment: Binding affinity to wild-type human partial length HIPK3 (M153 to N562 residues) expressed in HEK293 cells at 1 uM by Kinomescan method relative to control; type: cell-based
[7] = target: Casein kinase I isoform alpha (Homo sapiens) (UniProt P48729); experiment: Binding affinity to wild-type human partial length CSNK1A1 (M1 to L450 residues) expressed in HEK293 cells at 1 uM by Kinomescan method relative to control; type: cell-based
[8] = target: Serine/threonine-protein kinase Nek3 (Homo sapiens) (UniProt P51956); experiment: Binding affinity to wild-type human full length NEK3 (M1 to R506 residues) expressed in HEK293 cells at 1 uM by Kinomescan method relative to control; type: cell-based; in short: as §1
[9] = target: Ribosomal protein S6 kinase alpha-6 (Homo sapiens) (UniProt Q9UK32); experiment: Binding affinity to wild-type human partial length C-terminal RSK4 kinase domain 2 (I401 to Y711 residues) expressed in Escherichia coli BL21 at 1 uM by Kinomescan method relative to control
[10] = target: Casein kinase I isoform gamma-2 (Homo sapiens) (UniProt P78368); experiment: Binding affinity to wild-type human full length CSNK1G2 (M1 to K415 residues) expressed in Escherichia coli BL21 at 1 uM by Kinomescan method relative to control; in short: as §2
[11] = target: Serine/threonine-protein kinase DCLK1 (Homo sapiens) (UniProt O15075); experiment: Binding affinity to wild-type human partial length DCAMKL1 (L270 to A662 residues) expressed in HEK293 cells at 1 uM by Kinomescan method relative to control; type: cell-based
[12] = target: SRSF protein kinase 2 (Homo sapiens) (UniProt P78362); experiment: Binding affinity to wild-type human full length SRPK2 (M1 to S686 residues) expressed in Escherichia coli BL21 at 1 uM by Kinomescan method relative to control; in short: as §1
[13] = system: Hepatocyte growth factor receptor (Homo sapiens), P08581 [M1250T]; experiment: Binding affinity to human partial length MET M1250T mutant (D1010 to S1367 residues) expressed in Escherichia coli BL21 at 1 uM by Kinomescan method relative to control
[14] = target: Ephrin type-A receptor 6 (Homo sapiens) (UniProt Q9UF33); experiment: Binding affinity to wild-type human partial length EPHA6 (Y700 to E1046 residues) expressed in Escherichia coli BL21 at 1 uM by Kinomescan method relative to control
[15] = target: Dual specificity protein kinase TTK (Homo sapiens) (UniProt P33981); experiment: Binding affinity to wild-type human partial length TTK (N505 to V798 residues) expressed in Escherichia coli BL21 at 1 uM by Kinomescan method relative to control
[16] = target: Myosin light chain kinase (Homo sapiens) (UniProt Q32MK0); experiment: Binding affinity to wild-type human partial length MLCK (D488 to K800 residues) expressed in Escherichia coli BL21 at 1 uM by Kinomescan method relative to control
[17] = Half life in mouse hepatic microsomes at 1 mg/ml; type: ADME, Liver, microsome
[18] = target: Tyrosine-protein kinase Yes (Homo sapiens) (UniProt P07947); experiment: Binding affinity to wild-type human partial length YES (T257 to L543 residues) expressed in Escherichia coli BL21 at 1 uM by Kinomescan method relative to control
[19] = target: Tyrosine-protein kinase Mer (Homo sapiens) (UniProt Q12866); experiment: Binding affinity to wild-type human partial length MERTK (R557 to L884 residues) expressed in Escherichia coli BL21 at 1 uM by Kinomescan method relative to control
[20] = target: Receptor-interacting serine/threonine-protein kinase 4 (Homo sapiens) (UniProt P57078); experiment: Binding affinity to wild-type human partial length RIPK4 (M1 to V303 residues) expressed in HEK293 cells at 1 uM by Kinomescan method relative to control; type: cell-based
[21] = target: Cyclin-dependent kinase-like 1 (Homo sapiens) (UniProt Q00532); experiment: Binding affinity to wild-type human full length CDKL1 (M1 to I358 residues) expressed in HEK293 cells at 1 uM by Kinomescan method relative to control; type: cell-based; in short: as §2
[22] = target: Wee1-like protein kinase (Homo sapiens) (UniProt P30291); experiment: Binding affinity to wild-type human partial length WEE1 (M291 to K575 residues) expressed in Escherichia coli BL21 at 1 uM by Kinomescan method relative to control
[23] = target: Glycogen synthase kinase-3 alpha (Homo sapiens) (UniProt P49840); experiment: Binding affinity to wild-type human full length GSK3A (M1 to S483 residues) expressed in Escherichia coli BL21 at 1 uM by Kinomescan method relative to control; in short: as §2
[24] = system: Tyrosine-protein kinase ABL1 (Homo sapiens), P00519 [Y253F]; experiment: Binding affinity to human phosphorylated ABL1 Y253F mutant (S229 to K512 residues) expressed in HEK293 cells at 1 uM by Kinomescan method relative to control; type: cell-based
[25] = target: Mitogen-activated protein kinase 1 (Homo sapiens) (UniProt P28482); experiment: Binding affinity to wild-type human full length ERK2 (M1 to S360 residues) expressed in Escherichia coli BL21 at 1 uM by Kinomescan method relative to control; in short: as §2
[26] = target: Mitogen-activated protein kinase kinase kinase kinase 2 (Homo sapiens) (UniProt Q12851); experiment: Binding affinity to wild-type human partial length MAP4K2 (M1 to G318 residues) expressed in HEK293 cells at 1 uM by Kinomescan method relative to control; type: cell-based

Sequence of Ribosomal protein S6 kinase alpha-6 (Homo sapiens) (Q9UK32 whole entry, the tested form may be a part, canonical isoform): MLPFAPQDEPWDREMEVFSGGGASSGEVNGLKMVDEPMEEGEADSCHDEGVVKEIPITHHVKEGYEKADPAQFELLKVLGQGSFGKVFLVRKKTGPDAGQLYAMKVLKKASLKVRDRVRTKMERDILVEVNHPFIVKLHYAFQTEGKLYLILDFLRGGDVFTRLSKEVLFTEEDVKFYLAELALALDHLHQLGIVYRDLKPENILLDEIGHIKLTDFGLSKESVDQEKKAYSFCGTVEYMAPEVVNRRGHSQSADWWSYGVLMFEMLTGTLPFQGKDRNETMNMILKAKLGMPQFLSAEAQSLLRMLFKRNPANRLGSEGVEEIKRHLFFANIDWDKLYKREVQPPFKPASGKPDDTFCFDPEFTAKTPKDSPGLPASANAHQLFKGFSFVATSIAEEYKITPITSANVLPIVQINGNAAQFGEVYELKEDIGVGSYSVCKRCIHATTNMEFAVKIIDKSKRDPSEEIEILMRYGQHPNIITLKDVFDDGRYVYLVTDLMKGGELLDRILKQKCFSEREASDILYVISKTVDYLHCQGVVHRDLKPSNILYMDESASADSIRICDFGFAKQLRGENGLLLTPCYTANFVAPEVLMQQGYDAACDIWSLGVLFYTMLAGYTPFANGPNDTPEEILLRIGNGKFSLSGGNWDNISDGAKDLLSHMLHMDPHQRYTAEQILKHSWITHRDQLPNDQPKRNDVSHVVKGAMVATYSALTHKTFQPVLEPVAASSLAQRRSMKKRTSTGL
Sequence of Ephrin type-A receptor 6 (Homo sapiens) (Q9UF33 whole entry, the tested form may be a part): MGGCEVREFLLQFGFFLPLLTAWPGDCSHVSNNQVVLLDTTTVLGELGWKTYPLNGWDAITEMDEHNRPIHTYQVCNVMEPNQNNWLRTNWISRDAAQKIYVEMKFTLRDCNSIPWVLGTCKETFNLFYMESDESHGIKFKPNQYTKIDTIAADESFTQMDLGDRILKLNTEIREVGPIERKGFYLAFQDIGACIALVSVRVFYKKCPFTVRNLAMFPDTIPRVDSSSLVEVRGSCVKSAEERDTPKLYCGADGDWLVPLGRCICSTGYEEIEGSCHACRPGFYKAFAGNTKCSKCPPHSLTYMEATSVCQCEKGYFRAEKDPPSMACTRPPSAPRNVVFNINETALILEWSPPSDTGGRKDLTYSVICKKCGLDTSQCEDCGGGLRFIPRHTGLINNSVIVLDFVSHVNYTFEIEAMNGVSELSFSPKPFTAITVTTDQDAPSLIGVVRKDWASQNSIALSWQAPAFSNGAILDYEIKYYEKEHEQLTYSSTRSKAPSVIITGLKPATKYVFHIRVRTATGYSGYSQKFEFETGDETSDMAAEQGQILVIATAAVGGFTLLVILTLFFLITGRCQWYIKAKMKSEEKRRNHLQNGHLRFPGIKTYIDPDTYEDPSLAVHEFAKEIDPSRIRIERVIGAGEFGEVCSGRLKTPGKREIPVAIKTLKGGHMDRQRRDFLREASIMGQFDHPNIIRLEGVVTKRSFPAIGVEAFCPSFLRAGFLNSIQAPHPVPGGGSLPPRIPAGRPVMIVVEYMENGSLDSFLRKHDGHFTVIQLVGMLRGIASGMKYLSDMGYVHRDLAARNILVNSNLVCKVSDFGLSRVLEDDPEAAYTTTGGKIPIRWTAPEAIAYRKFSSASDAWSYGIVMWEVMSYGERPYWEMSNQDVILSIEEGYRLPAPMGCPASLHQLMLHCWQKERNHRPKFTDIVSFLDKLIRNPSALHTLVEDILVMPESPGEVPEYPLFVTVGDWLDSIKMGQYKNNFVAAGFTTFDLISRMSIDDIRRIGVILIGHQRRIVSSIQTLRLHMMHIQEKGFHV
Sequence of Receptor-interacting serine/threonine-protein kinase 4 (Homo sapiens) (P57078 whole entry, the tested form may be a part): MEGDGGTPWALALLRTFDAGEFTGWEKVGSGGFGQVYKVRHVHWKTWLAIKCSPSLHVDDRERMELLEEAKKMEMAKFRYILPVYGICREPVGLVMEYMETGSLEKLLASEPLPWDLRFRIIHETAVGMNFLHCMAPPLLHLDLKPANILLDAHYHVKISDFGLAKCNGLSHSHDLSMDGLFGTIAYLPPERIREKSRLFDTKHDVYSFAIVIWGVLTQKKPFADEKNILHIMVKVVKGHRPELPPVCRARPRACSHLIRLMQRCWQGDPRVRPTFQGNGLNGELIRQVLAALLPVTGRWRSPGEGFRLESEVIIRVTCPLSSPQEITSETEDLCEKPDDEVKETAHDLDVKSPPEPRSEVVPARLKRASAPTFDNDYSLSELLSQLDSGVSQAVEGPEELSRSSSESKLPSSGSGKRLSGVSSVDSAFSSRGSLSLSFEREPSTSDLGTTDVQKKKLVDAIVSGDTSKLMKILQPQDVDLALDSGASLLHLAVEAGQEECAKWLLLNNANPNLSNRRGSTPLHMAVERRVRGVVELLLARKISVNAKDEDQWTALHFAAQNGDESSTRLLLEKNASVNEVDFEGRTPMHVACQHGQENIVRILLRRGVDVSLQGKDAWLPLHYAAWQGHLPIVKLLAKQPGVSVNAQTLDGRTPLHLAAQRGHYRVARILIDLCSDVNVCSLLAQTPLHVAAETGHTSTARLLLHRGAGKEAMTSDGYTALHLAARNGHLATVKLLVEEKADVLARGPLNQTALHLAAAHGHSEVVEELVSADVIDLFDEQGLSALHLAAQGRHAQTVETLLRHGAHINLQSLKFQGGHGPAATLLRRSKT
Sequence of Homeodomain-interacting protein kinase 3 (Homo sapiens) (Q9H422 whole entry, looked up, the tested form may be a part, canonical isoform): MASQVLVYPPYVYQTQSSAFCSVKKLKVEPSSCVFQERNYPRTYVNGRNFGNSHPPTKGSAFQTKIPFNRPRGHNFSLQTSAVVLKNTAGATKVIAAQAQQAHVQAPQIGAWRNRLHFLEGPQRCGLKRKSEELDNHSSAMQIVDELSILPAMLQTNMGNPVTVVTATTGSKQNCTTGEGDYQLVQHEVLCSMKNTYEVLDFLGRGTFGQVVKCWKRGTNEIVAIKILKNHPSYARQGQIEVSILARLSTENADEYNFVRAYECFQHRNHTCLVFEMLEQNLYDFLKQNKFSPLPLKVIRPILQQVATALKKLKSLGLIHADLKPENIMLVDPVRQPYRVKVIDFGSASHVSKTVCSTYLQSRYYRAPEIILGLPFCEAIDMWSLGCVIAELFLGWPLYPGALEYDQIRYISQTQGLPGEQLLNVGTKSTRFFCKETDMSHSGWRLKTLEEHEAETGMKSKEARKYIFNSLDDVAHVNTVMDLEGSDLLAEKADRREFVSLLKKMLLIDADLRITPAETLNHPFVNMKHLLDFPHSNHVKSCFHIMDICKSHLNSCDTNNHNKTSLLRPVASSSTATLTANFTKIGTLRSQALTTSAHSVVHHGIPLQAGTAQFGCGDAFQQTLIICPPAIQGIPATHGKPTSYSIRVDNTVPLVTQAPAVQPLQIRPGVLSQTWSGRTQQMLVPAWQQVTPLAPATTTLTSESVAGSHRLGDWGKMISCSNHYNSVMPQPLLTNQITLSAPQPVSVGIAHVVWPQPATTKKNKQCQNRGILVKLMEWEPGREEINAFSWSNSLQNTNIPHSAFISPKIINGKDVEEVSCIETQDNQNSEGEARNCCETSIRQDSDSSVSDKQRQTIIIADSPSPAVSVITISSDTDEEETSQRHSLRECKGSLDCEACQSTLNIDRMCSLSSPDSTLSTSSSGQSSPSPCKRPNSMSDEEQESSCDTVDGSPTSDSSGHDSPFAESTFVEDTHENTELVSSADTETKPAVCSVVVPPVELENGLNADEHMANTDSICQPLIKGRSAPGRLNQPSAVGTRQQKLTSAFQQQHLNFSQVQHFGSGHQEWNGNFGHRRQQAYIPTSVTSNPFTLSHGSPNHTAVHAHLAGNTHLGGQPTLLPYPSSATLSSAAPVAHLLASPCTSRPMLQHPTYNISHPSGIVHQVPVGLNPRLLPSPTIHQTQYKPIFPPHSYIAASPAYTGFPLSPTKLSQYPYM
Sequence of Cyclin-dependent kinase-like 1 (Homo sapiens) (Q00532 whole entry, the tested form may be a part): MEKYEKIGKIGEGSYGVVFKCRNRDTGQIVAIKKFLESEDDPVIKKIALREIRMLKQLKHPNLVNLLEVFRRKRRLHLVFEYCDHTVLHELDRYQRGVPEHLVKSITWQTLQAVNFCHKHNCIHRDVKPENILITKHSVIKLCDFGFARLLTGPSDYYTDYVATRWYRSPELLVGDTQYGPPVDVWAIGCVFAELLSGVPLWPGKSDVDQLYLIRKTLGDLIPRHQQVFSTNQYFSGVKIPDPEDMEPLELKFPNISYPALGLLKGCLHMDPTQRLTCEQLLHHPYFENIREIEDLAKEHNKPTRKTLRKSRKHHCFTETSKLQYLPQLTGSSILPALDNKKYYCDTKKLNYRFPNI
Sequence of Casein kinase I isoform gamma-2 (Homo sapiens) (P78368 whole entry, looked up, the tested form may be a part, canonical isoform): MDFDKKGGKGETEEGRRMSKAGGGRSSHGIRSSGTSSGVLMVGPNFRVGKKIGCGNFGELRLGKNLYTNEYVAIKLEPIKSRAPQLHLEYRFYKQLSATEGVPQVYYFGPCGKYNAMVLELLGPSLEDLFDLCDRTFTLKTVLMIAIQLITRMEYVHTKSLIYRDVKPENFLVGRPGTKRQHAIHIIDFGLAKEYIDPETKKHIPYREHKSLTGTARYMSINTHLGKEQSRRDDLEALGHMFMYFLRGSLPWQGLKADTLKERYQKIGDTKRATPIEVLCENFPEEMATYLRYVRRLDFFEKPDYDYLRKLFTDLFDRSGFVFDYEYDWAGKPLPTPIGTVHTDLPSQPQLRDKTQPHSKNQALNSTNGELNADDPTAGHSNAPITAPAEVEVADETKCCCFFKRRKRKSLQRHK
Sequence of Mitogen-activated protein kinase 1 (Homo sapiens) (P28482 whole entry, the tested form may be a part): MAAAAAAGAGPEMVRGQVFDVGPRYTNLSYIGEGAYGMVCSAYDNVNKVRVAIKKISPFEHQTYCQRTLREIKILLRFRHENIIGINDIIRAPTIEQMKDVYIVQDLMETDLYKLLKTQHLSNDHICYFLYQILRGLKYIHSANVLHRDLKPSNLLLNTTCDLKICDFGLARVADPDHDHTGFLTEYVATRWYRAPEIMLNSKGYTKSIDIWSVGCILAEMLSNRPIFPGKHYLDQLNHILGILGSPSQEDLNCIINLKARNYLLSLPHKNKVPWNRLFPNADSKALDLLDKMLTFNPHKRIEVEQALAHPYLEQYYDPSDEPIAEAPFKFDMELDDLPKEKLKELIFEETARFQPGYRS

Row | SMILES | Activity [1] | Activity [2] | Activity [3] | Activity [4] | Activity [5] | Activity [6] | Activity [7] | Activity [8] | Activity [9] | Activity [10] | Activity [11] | Activity [12] | Activity [13] | Activity [14] | Activity [15] | Activity [16] | t1/2 [17] | Activity [18] | Activity [19] | Activity [20] | further results
1 | CCC(=O)Nc1ccc(C(=O)Nc2ccc(Nc3ncc4c(n3)N(C)c3ccc(C)cc3C(=O)N4C)cc2)cc1 | 96% | 81% | 89% | 86% | 85% | 67% | 58% | 70% | 100% | 86% | 72% | 100% | 93% | 76% | 87% | 99% | 2.9 min | 83% | 100% | 86% | Activity [21]: 88%; Activity [22]: 100%; Activity [23]: 100%; Activity [24]: 3.5%; Activity [25]: 87%; Activity [26]: 97%
2 | C=CC(=O)Nc1ccc(C(=O)Nc2ccc(Nc3ncc4c(n3)N(C)c3ccc(C)cc3C(=O)N4C)cc2)cc1 | 94% | 99% | 100% | 100% | 85% | 95% | 86% | 84% | 100% | 97% | 78% | 99% | 93% | 86% | 86% | 90% | 7.5 min | 90% | 80% | 91% | Activity [21]: 92%; Activity [22]: 100%; Activity [23]: 100%; Activity [24]: 100%; Activity [25]: 99%; Activity [26]: 92%
